According to ChEMBL document CHEMBL4138056, “T- and B-cell immunosuppressive activity of novel α-santonin analogs with humoral and cellular immune response in Balb/c mice” (Medchemcomm, 2017):

Columns and labels:
B-cell line [1] = assay: Cytotoxicity against Balb/c mouse B cells assessed as decrease cell survival at 1 uM by MTT assay; type: cell-based
In short: (§1)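 Balb/c splenocytes (RBC lysed with tris-ammonium chloride, trypan blue viability) seeded at 1×10^6 cells/mL with Con A or LPS (10 μg/mL each) and test agent at 1, 10 or 100 μM for 48 h at 37 °C, 5% CO2; MTT added for 4 h, formazan dissolved in DMSO, OD 540 nm. Cytotoxicity scored +/−; triplicate, three separate experiments.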

Murine T-cell line [2] = assay: Cytotoxicity against Balb/c mouse T cells assessed as decrease in cell survival at 10 uM by MTT assay; type: cell-based; in short: as §1
B-cell line [3] = assay: Cytotoxicity against Balb/c mouse B cells assessed as decrease cell survival at 10 uM by MTT assay; type: cell-based; in short: as §1
Murine T-cell line [4] = assay: Immunosuppressive activity in Balb/c mouse T cells assessed as inhibition of ConA-induced cell proliferation at 1 uM after 48 hrs by MTT assay relative to control
Murine T-cell line [5] = assay: Immunostimulant activity in Balb/c mouse T cells assessed as induction of ConA-induced cell proliferation at 100 uM after 48 hrs by MTT assay relative to control
Murine T-cell line [6] = assay: Immunosuppressive activity in Balb/c mouse T cells assessed as inhibition of ConA-induced cell proliferation at 10 uM after 48 hrs by MTT assay relative to control
B-cell line [7] = assay: Immunostimulant activity in Balb/c mouse B cells assessed as induction of LPS-induced cell proliferation at 100 uM after 48 hrs by MTT assay relative to control; type: cell-based
In short: (§2)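 Balb/c spleen single-cell suspension, RBCs lysed with tris-ammonium chloride, viability by trypan blue; 1×10^6 cells/mL stimulated with LPS (10 μg/mL) for B cells, test agent 1, 10 or 100 μM, 48 h at 37 °C, 5% CO2. MTT 4 h, DMSO solubilization, OD 540 nm; % change vs mitogen control; triplicate, three separate experiments.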

Murine T-cell line [8] = assay: Cytotoxicity against Balb/c mouse T cells assessed as decrease in cell survival at 100 uM by MTT assay; type: cell-based; in short: as §1
Murine T-cell line [9] = assay: Cytotoxicity against Balb/c mouse T cells assessed as decrease in cell survival at 1 uM by MTT assay; type: cell-based; in short: as §1
B-cell line [10] = assay: Immunosuppressive activity in Balb/c mouse B cells assessed as inhibition of LPS-induced cell proliferation at 1 uM after 48 hrs by MTT assay relative to control; type: functional; in short: as §2
B-cell line [11] = assay: Immunosuppressive activity in Balb/c mouse B cells assessed as inhibition of LPS-induced cell proliferation at 10 uM after 48 hrs by MTT assay relative to control; type: functional; in short: as §2
B-cell line [12] = assay: Cytotoxicity against Balb/c mouse B cells assessed as decrease cell survival at 100 uM by MTT assay; type: cell-based; in short: as §1
Murine T-cell line [13] = assay: Immunosuppressive activity in Balb/c mouse T cells assessed as inhibition of ConA-induced cell proliferation at 100 uM after 48 hrs by MTT assay relative to control
B-cell line [14] = assay: Immunosuppressive activity in Balb/c mouse B cells assessed as inhibition of LPS-induced cell proliferation at 100 uM after 48 hrs by MTT assay relative to control; type: functional; in short: as §2

Structure (SMILES)	Activity (B-cell line [1])	Activity (Murine T-cell line [2])	Activity (B-cell line [3])	inhibition at 1 µM (Murine T-cell line [4]) [%]	Activity (Murine T-cell line [5]) [%]	inhibition at 10 µM (Murine T-cell line [6]) [%]	Activity (B-cell line [7]) [%]	Activity (Murine T-cell line [8])	Activity (Murine T-cell line [9])	inhibition at 1 µM (B-cell line [10]) [%]	inhibition at 10 µM (B-cell line [11]) [%]	Activity (B-cell line [12])	inhibition at 100 µM (Murine T-cell line [13]) [%]	inhibition at 100 µM (B-cell line [14]) [%]
CCCCC(=O)Oc1cc(C)c2c(c1C)[C@@H]1OC(=O)[C@@H](C)[C@@H]1CC2	Non-Toxic	Non-Toxic	Non-Toxic	43.2	28.16	29.6	6.25	Toxic	Non-Toxic	2.08	49	Toxic	–	–
CCCCCOc1cc(C)c2c(c1C)[C@@H]1OC(=O)[C@@H](C)[C@@H]1CC2	Toxic	Toxic	Toxic	11.1	–	33.1	–	Toxic	Toxic	29.5	32.4	Toxic	29.4	9.59
Cc1cc(O)c(C)c2c1CC[C@H]1[C@H](C)C(=O)O[C@@H]21	Toxic	Toxic	Toxic	22.1	58.13	27.4	38.25	Toxic	Toxic	23.3	24.9	Toxic	–	–
Cc1cc(OC(=O)CCC(=O)Nc2ccccc2Cl)c(C)c2c1CC[C@H]1[C@H](C)C(=O)O[C@@H]21	Non-Toxic	Non-Toxic	Non-Toxic	13	–	45	–	Non-Toxic	Non-Toxic	27.7	51	Non-Toxic	56	69
COc1cc(C)c2c(c1C)[C@@H]1OC(=O)[C@@H](C)[C@@H]1CC2	Toxic	Toxic	Toxic	50	–	23.2	–	Toxic	Toxic	42	19.1	Toxic	16.1	21
Cc1cc(OCc2ccc(Cl)cc2)c(C)c2c1CC[C@H]1[C@H](C)C(=O)O[C@@H]21	Non-Toxic	Non-Toxic	Non-Toxic	15	–	33	–	Toxic	Non-Toxic	37	37	Toxic	45	28
CCC(=O)Oc1cc(C)c2c(c1C)[C@@H]1OC(=O)[C@@H](C)[C@@H]1CC2	Toxic	Toxic	Toxic	11.7	–	33	–	Toxic	Toxic	20	43	Toxic	41	69
Cc1cc(OC(=O)c2ccccc2)c(C)c2c1CC[C@H]1[C@H](C)C(=O)O[C@@H]21	Non-Toxic	Non-Toxic	Non-Toxic	71.8	23.94	39.4	–	Non-Toxic	Non-Toxic	18.8	43.8	Non-Toxic	–	17.7
CCOc1cc(C)c2c(c1C)[C@@H]1OC(=O)[C@@H](C)[C@@H]1CC2	Non-Toxic	Toxic	Toxic	28	16	5	–	Toxic	Non-Toxic	35	1	Toxic	–	46
CCCOc1cc(C)c2c(c1C)[C@@H]1OC(=O)[C@@H](C)[C@@H]1CC2	Non-Toxic	Toxic	Toxic	33	36	41	–	Toxic	Non-Toxic	47	49	Toxic	–	43
CCCCOc1cc(C)c2c(c1C)[C@@H]1OC(=O)[C@@H](C)[C@@H]1CC2	Non-Toxic	Non-Toxic	Non-Toxic	32	–	51	–	Non-Toxic	Non-Toxic	25.2	33.3	Non-Toxic	33.8	39
COc1ccc(NC(=O)CCC(=O)Oc2cc(C)c3c(c2C)[C@@H]2OC(=O)[C@@H](C)[C@@H]2CC3)cc1	Non-Toxic	Non-Toxic	Non-Toxic	1	–	35	–	Toxic	Non-Toxic	17.7	52	Toxic	58	68
CC(=O)Oc1cc(C)c2c(c1C)[C@@H]1OC(=O)[C@@H](C)[C@@H]1CC2	Non-Toxic	Non-Toxic	Non-Toxic	39.7	–	45.2	–	Toxic	Non-Toxic	51.8	44.3	Toxic	63	68
CCCCCC(=O)Oc1cc(C)c2c(c1C)[C@@H]1OC(=O)[C@@H](C)[C@@H]1CC2	Non-Toxic	Toxic	Toxic	39.4	–	46	7.29	Toxic	Non-Toxic	22.9	26	Toxic	78.9	–
Cc1cc(OC(=O)CCC(=O)Nc2ccccc2F)c(C)c2c1CC[C@H]1[C@H](C)C(=O)O[C@@H]21	Non-Toxic	Non-Toxic	Non-Toxic	16.7	–	41.7	–	Non-Toxic	Non-Toxic	21	44	Non-Toxic	66.7	77.9
Cc1cc(OC(=O)CCC(=O)O)c(C)c2c1CC[C@H]1[C@H](C)C(=O)O[C@@H]21	Non-Toxic	Toxic	Toxic	29.4	–	53.4	–	Toxic	Non-Toxic	33.3	42.7	Toxic	61.7	5.2
CCCC(=O)Oc1cc(C)c2c(c1C)[C@@H]1OC(=O)[C@@H](C)[C@@H]1CC2	Non-Toxic	Non-Toxic	Non-Toxic	28.5	–	38	–	Non-Toxic	Non-Toxic	12.5	35.4	Non-Toxic	71.9	69.8
